Assay [1] has as its target T1, Protein lin-28 homolog A/B (Homo sapiens) (UniProt Q6ZN17+Q9H9Z2). As to the kind of experiment: Inhibition of Lin28a/Lin28b in human paclitaxel-resistant JAR cells assessed as potentiation of paclitaxel induced cytotoxicity at 40 uM pretreated for 30 hrs followed by paclitaxel addition and measured after 72 hrs by WTS assay. In outline:
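Paclitaxel-resistant JAR persister cells, enriched by cytotoxic paclitaxel exposure and regrowth without drug. Cells pretreated 30 h with compound, then given paclitaxel for 72 h without compound; WST viability used to derive the paclitaxel IC50.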

Assay [2] deals with T1, Protein lin-28 homolog A/B (Homo sapiens). As to the kind of experiment: Inhibition of Lin28a/Lin28b in human paclitaxel-resistant JAR cells assessed as reduction in MDR1 expression at 40 uM measured after 30 hrs by Western blot analysis. In general terms: In western blotting, separated proteins are transferred to a membrane and probed.
The target is the same in assay [3]. The assay can be described thus: Inhibition of Lin28a/Lin28b in human paclitaxel-resistant JAR cells assessed as reduction in IMP1 expression at 40 uM measured after 24 hrs by Western blot analysis.
The next assay concerns the target T2, Protein lin-28 homolog A (Homo sapiens, UniProt Q9H9Z2).
T2 sequence (Q9H9Z2 whole entry): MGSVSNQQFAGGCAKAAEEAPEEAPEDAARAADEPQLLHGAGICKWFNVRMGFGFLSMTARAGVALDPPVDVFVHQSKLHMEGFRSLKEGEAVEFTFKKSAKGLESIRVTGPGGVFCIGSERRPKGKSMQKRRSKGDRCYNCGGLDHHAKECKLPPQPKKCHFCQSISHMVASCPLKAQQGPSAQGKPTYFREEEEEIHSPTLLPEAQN
The assay can be described thus: Inhibition of Cy5-preE-let-7g binding to recombinant human N-terminal His6-tagged Lin28a expressed in Escherichia coli Rosetta2 (DE3) pLysS measured after 30 to 60 mins by electrophoretic mobility shift assay. A general note: Mobility shift assays separate free from complexed probe on a gel.

The target in assay [4] is T3, Protein lin-28 homolog A (Homo sapiens) (UniProt Q9H9Z2).
T3 sequence (whole entry): T2 sequence (Q9H9Z2 whole entry)
As to the kind of experiment: Inhibition of Cy5-preE-let-7g binding to recombinant human N-terminal His6-tagged Lin28a expressed in Escherichia coli Rosetta2 (DE3) pLysS at 15 uM measured after 30 to 60 mins by electrophoretic mobility shift assay relative to control.

The target of assay [5] is T1, Protein lin-28 homolog A/B (Homo sapiens). The assay can be described thus: Inhibition of Lin28a/Lin28b in human JAR cells assessed as reduction in Lin28a expression at 5 to 10 uM after 24 hrs by Western blot analysis. The class given is cell-based. Put shortly: (§1)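 Endogenous let-7 target proteins (HMGA2, IMP1, Ras, Lin28a) detected by Western blot in JAR or PA-1 cells after 24 h compound treatment.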

Assay [6] has the same target. The assay can be described thus: Inhibition of Lin28a/Lin28b in human JAR cells assessed as increase in mature let-7a level at 5 to 10 uM after 20 hrs by TRIzol dye based qRT-PCR analysis. The assay is classed as cell-based. Put shortly: (§2)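 JAR cells (express Lin28a and Lin28b) exposed to compound for 20 h; miRNA levels quantified with U6 snRNA as endogenous control; three or more biological replicates, standard deviation, paired two-tailed t test.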
A general note: Quantitative PCR measures a nucleic acid by following its amplification.

Assay [7] shares this target. As to the kind of experiment: Inhibition of Lin28a/Lin28b in human JAR cells assessed as reduction in IMP1 expression at 5 to 10 uM after 24 hrs by Western blot analysis. The assay is classed as cell-based. Put shortly: as §1
For assay [8] the target is unchanged. The assay can be described thus: Inhibition of Lin28a/Lin28b in human JAR cells assessed as increase in mature let-7g level at 5 to 10 uM after 20 hrs by TRIzol dye based qRT-PCR analysis. The class given is cell-based. Put shortly: as §2
The target is the same in assay [9]. As to the kind of experiment: Inhibition of Lin28a/Lin28b in human JAR cells assessed as reduction in Ras expression at 5 to 10 uM after 24 hrs by Western blot analysis. The assay is classed as cell-based. Put shortly: as §1
For assay [10] the target is unchanged. As to the kind of experiment: Inhibition of Lin28a/Lin28b in human JAR cells assessed as reduction in HMGA2 expression at 5 to 10 uM after 24 hrs by Western blot analysis. The class given is cell-based. Put shortly: as §1

Calls of active or inactive are those of the source. The calls are words filed in the database; no cut-off is given here.

T1 sequence (Q6ZN17 whole entry, looked up, one chain of several): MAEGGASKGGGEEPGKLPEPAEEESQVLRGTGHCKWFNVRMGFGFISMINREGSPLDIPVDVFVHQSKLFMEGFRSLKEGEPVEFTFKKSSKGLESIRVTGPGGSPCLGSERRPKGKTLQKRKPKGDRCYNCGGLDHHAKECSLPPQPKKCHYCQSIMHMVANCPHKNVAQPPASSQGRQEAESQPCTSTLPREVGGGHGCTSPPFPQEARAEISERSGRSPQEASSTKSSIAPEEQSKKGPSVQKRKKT

The term inhibition denotes the share of the control response that was lost under treatment. For the molecule `CC1(C)Oc2cc(N3CCN(C(=O)OCc4ccccc4)CC3)c([N+](=O)[O-])cc2-c2c1cnn2-c1ccc(C(=O)O)cc1`, the inhibition entry in assay [1], in assay [2] and in [3] was “Active” throughout.
What is called IC50 is the concentration at which inhibition is half-maximal. As for `NC(=O)c1c(Nc2ccc(Cl)cc2Cl)[nH]c2c(Cl)c(Cl)ccc2c1=O`, the concentration for half-maximal inhibition (IC50) at Protein lin-28 homolog A was determined as 11 µM.
Take `COc1cccc(Nc2[nH]c3c(Cl)ccc(Cl)c3c(=O)c2C(N)=O)c1`: the inhibition in assay [4] stood at 14%. For the same molecule, the inhibition entry in assay [5], in assay [7], in assay [9] and in assay [10] was “inactive” each time. Further, the result in [6] and in [8] was Active.
Turning to `NC(=O)c1c(Nc2ccc(F)cc2)[nH]c2c(Cl)ccc(Cl)c2c1=O`, the inhibition in [4] is 40%.

Values taken from ChEMBL document CHEMBL4325922, “Restoring Let-7 microRNA Biogenesis Using a Small-Molecule Inhibitor of the Protein-RNA Interaction” (ACS Med Chem Lett, 2018).
